We go through 22 compounds from ChEMBL document CHEMBL1140966, “Syntheses and evaluation of 3-(3-bromo phenyl)-5-phenyl-1-(thiazolo [4,5-b] quinoxaline-2-yl)-2-pyrazoline derivatives” (Eur J Med Chem, 2008).

The subject of one data set is Entamoeba histolytica. The data set is described as follows: Antiamoebic activity against Entamoeba histolytica HMI:IMSS after 72 hrs by microdilution method. The format is functional, organism-based. The essentials: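 E. histolytica HMI:IMSS trophozoites grown in TYIS-33 medium. Compounds dissolved in DMSO, made up to 1 mg/ml with medium, then twofold serial dilutions in 96-well plates. 1.7 × 10⁴ viable organisms/well; plates gassed with nitrogen for 10 min, 37 °C for 72 h. Cells methanol-fixed and eosin-stained, dye released with 0.1 N NaOH, OD read at 490 nm. IC50 taken from linear regression of % inhibition vs log dose.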

Data set [1] in a line: Cytotoxicity against human kidney epithelial cells after 44 hrs by MTT assay. Type of data set: cell-based. The note with it: Epithelial cell. In outline: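 Transformed human kidney epithelial (Graham) cells kept at 37 °C in 5% CO2. Trypsinized cells adjusted to 0.5 million cells/mL and plated with compound. After 44 h, 2 mM MTT added for a further 4 h, then DMSO added to dissolve formazan. Absorbance read at 540 nm with 690 nm reference; % viability calculated against controls.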
On the technique in general: Tetrazolium dyes change colour on reduction, which living cells bring about.

Data set [2] in a line: Safety index, ratio of IC50 for human kidney epithelial cells to IC50 for Entamoeba histolytica HMI:IMSS. The format is toxicity, cell-based, Epithelial cell. The note with it: read-out: Ratio IC50. In outline:
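Ratio computed as toxicity IC50 in human kidney epithelial cells (concentration killing 50% of cells, MTT) over protozoal IC50 against E. histolytica (concentration killing 50% of amoebae).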

`CCc1ccccc1C1CC(c2cccc(Br)c2)=NN1C(N)=S` (centres undefined): the midpoint of inhibition in the data set with Entamoeba histolytica, the IC50, lay at 2.61 µM.

For `Cc1ccc(C2CC(c3cccc(Br)c3)=NN2C(N)=S)cc1` (centres undefined), in the data set with Entamoeba histolytica, the 50% inhibitory concentration (IC50) (usually the concentration needed to halve the response being measured) was determined as 4.38 µM. Still for that read-out and setting: with `NC(=S)N1N=C(c2cccc(Br)c2)CC1c1ccccc1Cl` (centres undefined) the figure was 1.9 µM. Consider `Cc1ccc(C2CC(c3cccc(Br)c3)=NN2c2nc3nc4ccccc4nc3s2)cc1` (centres undefined), for which the half-maximal inhibitory concentration (IC50) in the data set with Entamoeba histolytica is 0.1 µM; in data set [1], above 60 µM. Also, the selectivity ratio in data set [2] is above 600. Compound `NC(=S)N1N=C(c2cccc(Br)c2)CC1c1ccccc1` (centres undefined) came in with an IC50 in the data set on Entamoeba histolytica of 0.19 µM.

With `Clc1ccccc1C1CC(c2cccc(Br)c2)=NN1c1nc2nc3ccccc3nc2s1` (centres undefined), the IC50 in the data set on Entamoeba histolytica was 0.68 µM; in data set [1], above 60 µM. For the same compound, the selectivity ratio in data set [2] is above 88.2. In the case of `Cc1ccc(/C=C/C(=O)c2cccc(Br)c2)cc1`, the IC50 with Entamoeba histolytica stood at 2.49 µM. Regarding `Brc1cccc(C2=NN(c3nc4nc5ccccc5nc4s3)C(c3c[nH]c4ccccc34)C2)c1` (centres undefined), the values for the half-inhibitory concentration (IC50) (with Entamoeba histolytica; in data set [1]) were 0.08 µM and above 60 µM, respectively. Also, the selectivity ratio in data set [2] is above 750. In the case of `O=C(/C=C/c1ccccc1Cl)c1cccc(Br)c1`, the IC50 in the data set on Entamoeba histolytica is 2.23 µM. The same measure, in the same setting: with `Cc1cc(C)c(C2CC(c3cccc(Br)c3)=NN2C(N)=S)c(C)c1` (centres undefined) the figure was 1.71 µM. For the compound `Clc1cccc(C2CC(c3cccc(Br)c3)=NN2c2nc3nc4ccccc4nc3s2)c1Cl` (centres undefined), the IC50 with Entamoeba histolytica was 0.7 µM; in data set [1] it was above 60 µM. For the same compound, the selectivity ratio in data set [2] is above 85.7.

As to `CC(C)c1ccccc1C1CC(c2cccc(Br)c2)=NN1C(N)=S` (centres undefined), the IC50 in the data set with Entamoeba histolytica was determined as 2.34 µM.

In the case of `Cc1cc(C)c(C2CC(c3cccc(Br)c3)=NN2c2nc3nc4ccccc4nc3s2)c(C)c1` (centres undefined), the values for the IC50 (in the data set on Entamoeba histolytica; in data set [1]) were 1.29 µM and above 60 µM, respectively. Besides, the selectivity ratio in data set [2] was above 46.5. Compound `CC(C)c1ccccc1/C=C/C(=O)c1cccc(Br)c1` yielded an IC50 in the data set with Entamoeba histolytica of 1.92 µM.

In the data set on Entamoeba histolytica, `Cc1cc(C)c(/C=C/C(=O)c2cccc(Br)c2)c(C)c1` displayed an IC50 of 1.8 µM. As to `NC(=S)N1N=C(c2cccc(Br)c2)CC1c1c[nH]c2ccccc12` (centres undefined), in the data set with Entamoeba histolytica, the 50% inhibitory concentration (IC50) came to 2.28 µM. Consider `CCc1ccccc1C1CC(c2cccc(Br)c2)=NN1c1nc2nc3ccccc3nc2s1` (centres undefined), for which the half-maximal inhibitory concentration (IC50) is 2.49 µM in the data set with Entamoeba histolytica and above 60 µM in data set [1]. Besides, the selectivity ratio in data set [2] is above 24.1. In the data set on Entamoeba histolytica, `O=C(/C=C/c1ccc(Cl)cc1Cl)c1cccc(Br)c1` returned an IC50 of 1.11 µM. As for `Cc1ncc([N+](=O)[O-])n1CCO` [METRONIDAZOLE], the IC50 in data set [1] is above 100 µM. The selectivity ratio in data set [2] was above 55.5. As for `Brc1cccc(C2=NN(c3nc4nc5ccccc5nc4s3)C(c3ccccc3)C2)c1` (centres undefined), the IC50 in the data set with Entamoeba histolytica was 0.14 µM; in data set [1], above 60 µM. Moreover, the selectivity ratio in data set [2] is above 428.

As to `CC(C)c1ccccc1C1CC(c2cccc(Br)c2)=NN1c1nc2nc3ccccc3nc2s1` (centres undefined), the figures for the half-inhibitory concentration (IC50) (in the data set with Entamoeba histolytica; in data set [1]) were 1.87 µM and above 60 µM, respectively. The selectivity ratio in data set [2] is above 32.1. Turning to `NC(=S)N1N=C(c2cccc(Br)c2)CC1c1cccc(Cl)c1Cl` (centres undefined), 0.56 µM corresponded to half-maximal inhibition with Entamoeba histolytica (IC50).
